Source: PubChem BioAssay (Broad Institute)
Ecoli rRNA inh = selective bacterial rRNA inhibition in E. coli; E. coli WT GFP vs humanized-ribosome RFP mutants, fluorescence, 24 h; active compounds read low; DMSO median 0, no signal -100; GFP signal change (wild-type ribosome), % (concentration not given with the values); 350,000 tested, 1.6% active; AID 720706;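 active means significant combined selectivity score with lowered wild-type GFP, culture density cut under 30%, mutant RFP and density less affected; inactive means any of these conditions unmet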
ERAP1 inh = ERAP1 (human) enzyme inhibition; inhibition, % at 10.7 µM; Q9NZ08; recombinant ERAP1, Leu-AMC fluorescence, 60 min; 340,000 tested, 0.15% active; AID 652197;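 active means mean replicate inhibition of at least 30%, or all replicates individually reaching that 30% level; inactive means mean below 30% and not every replicate reaching it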;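 further: 0% = neutral control wells and 100% = L-leucinethiol positive control wells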
AF4-AF9 inh = MLL-AF4/AF9 protein interaction inhibition. 350,000 tested, 0.47% active. AlphaScreen, biotin-AF4 peptide binding to FLAG-AF9. inhibition, % at 10 µM. P42568;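 active means every replicate reaching a set inhibition limit, whatever the replicate mean, cut at about 25% in these data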;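 further: 0% = plate neutral control median and 100% = total signal loss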
E-sel inducer = E-selectin induction on HUVECs. P16581. HUVEC E-selectin immunofluorescence imaging; normalized: neutral wells 0, TNF-alpha wells 100. activation, % at 7.58 µM. 260,000 tested, 0.37% active. AID 686992;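 active means mean E-selectin-positive cell signal at least 10% of the positive control, reached in at least 60% of replicates, without over 20% cell loss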
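Assay system: HUVEC, human umbilical vein endothelial cells / Amount: 3,000 HUVEC/well / Controls: TNF-alpha positive control, DMSO neutral control / Compound dosing: single concentration / Medium: EGM-2 over gelatin coat / Evaluation: percent E-selectin-positive cells / Signal: immunofluorescence imaging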
S100A4 MyoIIA = blocks human S100A4 binding to myosin IIA peptide; S100A4/TAMRA-MyoIIA peptide fluorescence polarization; 360,000 tested, 0.14% active; inhibition, % at 10.7 µM;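 active means mean inhibition of at least 70% across replicates, with every replicate also reaching that level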
Target sequence (P26447 whole entry, looked up): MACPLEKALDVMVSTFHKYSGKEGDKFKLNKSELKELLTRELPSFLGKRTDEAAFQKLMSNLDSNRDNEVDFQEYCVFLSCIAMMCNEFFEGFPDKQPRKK
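Material: human S100A4 monomer with TAMRA-labelled myosin IIA peptide; buffer or medium: HEPES pH 7.2 with CaCl2, KCl, NaCl, DTT, Triton; compound dosing: one concentration per compound; schedule: 5 min incubation before reading; benchmarks: neutral control DMSO, positive control TFP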
SIRT5 inh = sirtuin-5 (human) deacylase inhibition; Q9NXA8; inhibition, % at 15 µM; 330,000 tested, 1.1% active; Purified SirT5, succinyl-peptide AMC, trypsin-coupled fluorescence; in the data active means inhibition above about 15%
Target sequence (Q9NXA8 whole entry, looked up): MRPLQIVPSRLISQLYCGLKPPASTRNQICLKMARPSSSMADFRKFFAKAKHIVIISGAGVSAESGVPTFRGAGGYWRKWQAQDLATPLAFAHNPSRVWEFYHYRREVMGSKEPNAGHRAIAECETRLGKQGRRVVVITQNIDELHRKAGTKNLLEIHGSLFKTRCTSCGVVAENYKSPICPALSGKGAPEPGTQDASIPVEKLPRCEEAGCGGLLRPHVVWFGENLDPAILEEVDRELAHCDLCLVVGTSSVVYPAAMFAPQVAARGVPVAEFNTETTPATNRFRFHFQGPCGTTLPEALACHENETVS
The depositor's hits bear a star; . = not tested or not shown; ! = not active in a repeat. Shown are actives, neighbours in structure and some others; about 3.4% of the full set was active somewhere.

SMILES	Ecoli rRNA inh	ERAP1 inh	AF4-AF9 inh	E-sel inducer	S100A4 MyoIIA	SIRT5 inh
C=CC[n+]1c(-c2ccc(Cl)cc2Cl)csc1Nc1ccc(NC(C)=O)cc1	-18	1	44*	.	2	1
CCN(CC)CCN1CCn2c3c(c4cc(C)ccc42)CCCC31 (centres undefined)	-4	-3	27*	.	-1	-1
CCCNC(=O)C[C@@H]1C[C@H]2c3cc(N(C)C)ccc3O[C@H]2[C@@H](CO)O1	-1	2	-4	0	7	2
CN(C)C(CNC(=O)c1cc(S(=O)(=O)N(C)c2ccccc2)ccc1Cl)c1cccs1 (centres undefined)	-35*	4	4	-1	0	0
Cc1ccc(-c2ccc([C@@H]3[C@@H](CO)N4C(=O)CN(C(=O)c5cccnc5)C[C@@H]34)cc2)cc1	-2	-2	-15	0	3	2
O=C(CN(Cc1ccccc1)C(=O)CCC(=O)Nc1nccs1)NCc1ccc(F)cc1	1	3	1	0	-4	.
C[C@H]1CN([C@@H](C)CO)C(=O)Cc2cc(N(C)C)ccc2O[C@@H]1CN(C)Cc1ccc(Oc2ccccc2)cc1	-4	-4	26*	-4	-1	.
Nc1ccc(Nc2nc(-c3ccncc3)cs2)cc1	-17*	-1	5	.	0	-5
CCCCn1c(N)c(N(CCOC)C(=O)c2cnc(C)cn2)c(=O)[nH]c1=O	3	49*	-1	.	-2	-3
Cc1ccc(CN2CCN(Cc3ccncc3)CC2CCO)o1 (centres undefined)	1	0	-5	2	-3	2
CCC(C)Oc1cc(-c2ccnc(Nc3cccc(Cl)c3)n2)ccn1 (centres undefined)	18	-1	1	0	4	-3
Cc1ccc(NC(=S)NCC(C)CSc2ccc(Cl)cc2)cc1 (centres undefined)	-27*	-1	9	.	12	-10
C[C@H]1CN([C@@H](C)CO)C(=O)c2cccc(NC(=O)CCCCCC(=O)Nc3ccccc3N)c2O[C@@H]1CN(C)Cc1ccc2c(c1)OCO2	-12	-1	-2	-6	4	3
C[C@@H]1CCCCO[C@H](CN(C)CC2CCCCC2)[C@H](C)CN([C@@H](C)CO)C(=O)c2cc(NC(=O)Nc3cccc4ccccc34)ccc2O1	-53*	-3	10	2	-3	0
CCCN(C)C[C@H]1Oc2cc(-c3ccncc3)ccc2S(=O)(=O)N([C@H](C)CO)C[C@H]1C	0	-1	-1	0	7	17*
CO[C@H]1CN(C)C(=O)c2ccc(NC(=O)C3CC3)cc2OC[C@H](C)N(Cc2ccc(F)cc2)C[C@@H]1C	-3	-4	2	0	14	1
Cc1ccc(NC(=O)c2ccc(Cl)c(NC(=O)c3cccs3)c2)cc1	-37*	5	0	.	-6	-2
COc1cccc(-c2ccc3c(c2)[C@@H]2[C@@H](CCN2C(=O)C2CCCCC2)[C@H](CO)N3)c1	-9	0	36*	0	-18	-9
Cc1nc(Sc2ccc(Cl)cc2)c(C#N)c(C)c1[N+](=O)[O-]	-20*	1	1	1	-4	-2
O=C(NC(=O)c1cccc(F)c1)OC[C@@H]1CCCN2CCCC[C@H]12	7	2	0	0	-1	1
COc1ccc(OC)c(NC(=O)c2cccc(NC(=O)c3ccccc3)c2)c1	-23	-3	-5	.	-6	-4
Cc1cc(C)c2nc(N3CCC(C(=O)NCC4CCCO4)CC3)sc2c1 (centres undefined)	-11	2	-2	0	3	27*
